Hits are enriched below; roughly 2.9% of the tested compounds scored in any of these assays.
S100A4 inh HTS: inhibitors of S100A4-myosin IIA peptide binding, primary screen, biochemical, fluorescence polarization, TAMRA-MyoIIA peptide. inhibition, % at 10.7 µM. 0.14% of 360,000 active. AID 652163, 2013;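 active = mean inhibition of at least 70% across replicates, with every replicate also reaching that level; inconclusive = mean inhibition reaches 70% but some replicates fall short; inactive = mean inhibition below 70%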
Target sequence (P26447 whole entry, looked up): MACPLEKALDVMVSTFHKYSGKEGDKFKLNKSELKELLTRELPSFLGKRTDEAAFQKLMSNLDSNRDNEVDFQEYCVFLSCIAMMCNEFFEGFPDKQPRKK
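incubation = readout 5 min after mixing, signal stable up to 60 min | system = S100A4 monomer protein | buffer or medium = HEPES pH 7.2 with CaCl2, KCl, NaCl, DTT, Triton | benchmarks = neutral control DMSO, positive control TFP | also added = fluorescent myosin IIA peptide, 5 nM | compound dosing = one concentration per compound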
Statin myotox sup: suppressors of statin myotoxicity in C2C12 myotubes, primary screen, cell-based, single point, plate reader; C2C12 myotubes + simvastatin, ATP luminescence, 48 h; scaled: DMSO 0, geranylgeraniol control 100; rescue of ATP level, % at 7.49 µM; 0.78% of 330,000 active; AID 602340, 2012;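 active = mean ATP rescue above about 67%, or every replicate alone reaching that limit, limit read from the data, passing the limit was not always enough; inconclusive = no clear call, values can overlap the other calls; inactive = mean under the limit and some replicate under it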;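 also: myotubes were challenged with 10 µM simvastatin during compound exposure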
SIRT5 block: SIRT5 desuccinylase inhibitors, primary screen, biochemical, fluorescence imaging, single point, set 5 | NAD-dependent protein deacylase sirtuin-5, mitochondrial (Homo sapiens), Q9NXA8 | Purified SirT5, succinyl-peptide AMC, trypsin-coupled fluorescence | inhibition, % at 15 µM | 1.1% of 330,000 active; in the data active = inhibition above about 15%; inconclusive = no clear call, values can overlap the other calls
Target sequence (Q9NXA8 whole entry, looked up): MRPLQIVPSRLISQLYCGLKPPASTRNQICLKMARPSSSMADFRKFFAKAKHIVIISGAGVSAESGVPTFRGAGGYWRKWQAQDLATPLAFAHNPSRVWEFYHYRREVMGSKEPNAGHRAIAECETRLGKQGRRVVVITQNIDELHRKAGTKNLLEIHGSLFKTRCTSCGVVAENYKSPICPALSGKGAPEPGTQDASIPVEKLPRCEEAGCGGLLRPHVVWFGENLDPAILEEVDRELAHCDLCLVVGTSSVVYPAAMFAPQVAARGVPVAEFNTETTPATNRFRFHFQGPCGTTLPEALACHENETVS
PGC1a acetyl inh: inhibitors of PGC1a acetylation signal, primary screen, cell-based, U2OS, AlphaScreen, inhibitor mode; AlphaScreen anti-acetyl-lysine; with virally co-expressed GCN5 acetyltransferase; inhibition, % at 15.6 µM; 0.17% of 350,000 active; AID 651687, 2012;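 active = every replicate shows inhibition of at least 40%; inconclusive = mean inhibition at least 40% but some replicate below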
DENV2 CPE: inhibitors of DENV2 cytopathic effect, primary screen, cell-based, plate reader, single concentration; 1.7% of 350,000 active; DENV2-infected cells, cytopathic effect rescue; CPE inhibition, % at 9.99 µM; in the data active = CPE inhibition above about 20%, passing the limit was not always enough; inconclusive = no clear call, values can overlap the other calls; tested in BHK-21 cells
Each line names hits and unclear results; the compound was inactive in the other large screens.

COc1ccc(S(=O)(=O)N(C)C[C@@H]2OCCCC[C@H](C)Oc3ccc(N(C)C)cc3C(=O)N([C@@H](C)CO)C[C@H]2C)cc1	none
O=C(C[C@H]1C[C@@H]2c3cc(NC(=O)Nc4ccccc4F)ccc3O[C@@H]2[C@@H](CO)O1)NCc1ccc(Oc2ccccc2)cc1	SIRT5 block 18
CCCNC(=O)[C@H]1[C@H](CO)[C@H]2Cn3c(cccc3=O)[C@@H]1N2CCC(F)(F)F	DENV2 CPE 20 (no result: PGC1a acetyl inh)
COc1ccc(S(=O)(=O)N(C)C[C@H]2OCCCC[C@@H](C)Oc3ccc(NC(=O)Nc4ccc(F)cc4)cc3C(=O)N([C@@H](C)CO)C[C@@H]2C)cc1	SIRT5 block 16
CC(=O)CSc1ccc(-c2nc3cc(C)c(C)cc3[nH]2)cn1	DENV2 CPE 27 (no result: Statin myotox sup, PGC1a acetyl inh)
Cc1ccc(S(=O)(=O)Nc2ccc(O)c3cccnc23)cc1	none
O=C(NCC1CCCCC1)c1cccnc1Cl	none
COc1cc(NC(=O)c2ccco2)c(C(=O)OCC(=O)Nc2ncc(Cl)cc2Cl)cc1OC	none (no result: S100A4 inh HTS, Statin myotox sup, SIRT5 block, DENV2 CPE)
CN1C(=O)c2cc(NC(=O)Cc3cccs3)ccc2OC[C@H]2O[C@@H](CC(=O)NCc3ccc(-c4ccccc4)cc3)CC[C@@H]21	none
COCCNc1nc(NCc2cnc(C)cn2)c2sccc2n1	SIRT5 block 16.6 (no result: PGC1a acetyl inh)
C[C@H]1CN([C@@H](C)CO)C(=O)c2cc(NC(=O)Nc3ccc4c(c3)OCO4)ccc2O[C@@H]1CN(C)C(=O)NC1CCCCC1	SIRT5 block 16, DENV2 CPE inconclusive
C[C@@H]1CCCCO[C@@H](CN(C)C(=O)Nc2cccc3ccccc23)[C@H](C)CN([C@@H](C)CO)C(=O)c2cc(NS(=O)(=O)c3ccc(Cl)cc3)ccc2O1	Statin myotox sup 137
C=CCN1C=C2C(=O)C(C)(OC(=O)c3cccs3)C(=O)C=C2C=C1CCCC(=O)OC (stereo unspecified)	DENV2 CPE inconclusive (no result: SIRT5 block, PGC1a acetyl inh)
C[C@@H]1CN([C@@H](C)CO)C(=O)Cc2cc(NC(=O)C3CCCCC3)ccc2O[C@@H]1CN(C)Cc1ccc(Oc2ccccc2)cc1	none
O=C(NCC[C@H]1CC[C@@H](NC(=O)c2cccnc2)[C@H](CO)O1)Nc1ccc(F)cc1	DENV2 CPE 21
CO[C@H]1CN(C)C(=O)c2ccc(NC(=O)C3CC3)cc2OC[C@@H](C)N(C(=O)C2CCOCC2)C[C@@H]1C	none (no result: PGC1a acetyl inh)
CCOC(=O)C1(C)CCN1C(=O)c1cccc(OC)c1 (stereo unspecified)	DENV2 CPE 42 (no result: SIRT5 block)
COC(=O)c1scc(C)c1NC(=O)C1CCCCC1	Statin myotox sup 83 (no result: S100A4 inh HTS, SIRT5 block, DENV2 CPE)
Cc1ccc(C)c(OCC(O)CN2CCC(C)CC2)c1C (stereo unspecified)	Statin myotox sup 111 (no result: S100A4 inh HTS, SIRT5 block, DENV2 CPE)
C[C@@H]1CN([C@H](C)CO)S(=O)(=O)c2ccc(C#C[C@@H](C)O)cc2O[C@H]1CN(C)Cc1ccc(-c2ccccc2)cc1	SIRT5 block 30
C[C@@H]1CN([C@@H](C)CO)C(=O)c2cc(C#CC(C)(C)O)cnc2O[C@H]1CN(C)C(=O)CN(C)C	none
C[C@@H]1CN([C@@H](C)CO)S(=O)(=O)c2ccc(C#CC3CCCCC3)cc2O[C@@H]1CN(C)C(=O)Cc1ccncc1	none (no result: PGC1a acetyl inh)
O=C(O)c1cccc(NC(=O)c2cn(-c3ccccc3)nc2-c2ccncc2)c1	none
CCC(C)NC(=O)CN1C(=O)NC2NC(=O)NC21 (stereo unspecified)	none
O=C(C1COc2ccccc2O1)N1CCN(c2ccccc2O)CC1 (stereo unspecified)	SIRT5 block 17 (no result: PGC1a acetyl inh)
C[C@H](CO)N1C[C@H](C)[C@@H](CN(C)Cc2ccccc2)Oc2c(NS(=O)(=O)c3ccc(Cl)cc3)cccc2C1=O	none
CCCCNC(=O)O[C@H]1C[C@@H]2CCN3C(=O)CCC[C@H]([C@H]1Cc1ccccc1)[C@H]23	DENV2 CPE 53.9 (no result: PGC1a acetyl inh)
C[C@H]1CN([C@@H](C)CO)C(=O)Cc2cc(NC(=O)CCCN(C)C)ccc2O[C@@H]1CN(C)S(=O)(=O)c1ccccc1	none
CC(=O)Nc1ccc(NC(=O)COc2ccc(Br)cc2C)cc1	SIRT5 block 15
Cc1noc(C)c1S(=O)(=O)Nc1ccc2c(c1)CC(=O)N([C@H](C)CO)C[C@H](C)[C@H](CN(C)Cc1ccccc1)O2	none (no result: PGC1a acetyl inh)
C[C@H]1CN([C@@H](C)CO)C(=O)c2cccc(NC(=O)C3CCCCC3)c2O[C@@H]1CN(C)Cc1ccc(C(=O)Nc2ccccc2N)cc1	DENV2 CPE 80

Screening results from PubChem.
